# From ChEMBL document CHEMBL2331496 (Eur J Med Chem, 2013)
# Active and inactive are the calls of the source. The calls are words filed in the database; no cut-off is given here.
# How the values were obtained:
# [1] = tested on: Human immunodeficiency virus 1; experiment: Antiviral activity against HIV1 NL4.3 infected in 293T cells assessed as spherical core at 5 ug/ml after 2 days by electron microscopic analysis; assay type: functional, organism-based
# [2] = tested on: Human immunodeficiency virus 1; experiment: Antiviral activity against HIV1 NL4.3 infected in MAGIC-5B cells after 48 hrs by beta-galactosidase reporter gene assay; assay type: functional, organism-based; conditions: Human immunodeficiency virus 1, NL4.3, 48 h
# In short: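 MAGIC-5B indicator cells (beta-galactosidase under the HIV-1 LTR), 8×10^4 per well, were exposed to these supernatants. After 48 h, ONPG hydrolysis was read in lysates and normalised to total protein.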
# [3] = tested on: Human immunodeficiency virus 1; experiment: Antiviral activity against HIV1 NL4.3 infected in 293T cells assessed as aberrant core at 5 ug/ml after 2 days by electron microscopic analysis; assay type: functional, organism-based
# [4] = tested on: Human immunodeficiency virus 1; experiment: Antiviral activity against HIV1 NL4.3 infected in 293T cells assessed as acentric core at 5 ug/ml after 2 days by electron microscopic analysis; assay type: functional, organism-based
# [5] = Selectivity index, ratio of CC50 for human MAGIC-5B cells to IC50 for HIV1 NL4.3; assay type: functional
# [6] = Cytotoxicity against human MAGIC-5B cells after 48 hrs by MTT assay; assay type: cell-based
# 293T = experiment: Inhibition of HIV1 NL4.3 CA-SP1 cleavage infected in 293T cells after 2 days by Western blot analysis; assay type: cell-based; conditions: Human immunodeficiency virus 1
# [7] = tested on: Human immunodeficiency virus; experiment: Antiviral activity against HIV infected in H9 cells; assay type: functional, organism-based; conditions: Human immunodeficiency virus 1, H9
# [8] = Ratio of compound selectivity index to bevirimat selectivity index for HIV1 NL4.3 over human MAGIC-5B cells
# [9] = tested on: Human immunodeficiency virus 1; experiment: Binding affinity to HIV1 NL4.3 CA-SP1 at 550 uM by chemical shift pertubation NMR analysis
# In short: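 2D 1H-1H NOESY of CA-SP1-NC peptide (250 uM) with and without ligand (550 uM). pH 3.8 in H2O/TFE 70/30 (to prevent aggregation) with 1% DMSO-d6. Spectral width 5296.6 Hz, excitation-sculpting water suppression, 250 ms NOE mixing time. Chemical-shift perturbation of the wild-type junction plotted per residue.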
SMILES,Activity [1],IC50 [2] [µM],Activity [3],Activity [4],Ratio CC50/IC50 [5],CC50 at 48 h [6] [µM],inhibition (293T),EC50 [7] [µM],Ratio [8],Activity [9]
C=C(C)[C@@H]1CC[C@]2(C(=O)NCC(=O)O)CC[C@]3(C)[C@H](CC[C@@H]4[C@@]5(C)CC[C@H](OC(=O)CC(C)(C)C(=O)O)C(C)(C)[C@@H]5CC[C@]43C)[C@@H]12,Active,0.16,Active,Active,309.37,49.5,Active,,,
C=C(C)[C@@H]1CC[C@]2(C(=O)O)CC[C@]3(C)[C@H](CC[C@@H]4[C@@]5(C)CC[C@H](O)C(C)(C)[C@@H]5CC[C@]43C)[C@@H]12 [BETULINIC ACID],inactive,5.32,inactive,inactive,0.85,4.52,inactive,,,
C=C(C)[C@@H]1CC[C@]2(C(=O)O)CC[C@]3(C)[C@H](CC[C@@H]4[C@@]5(C)CC[C@H](OC(=O)CC(C)(C)C(=O)O)C(C)(C)[C@@H]5CC[C@]43C)[C@@H]12 [BEVIRIMAT],Active,,Active,Active,,,Active,> 0.00035,,
C=C(C)[C@@H]1CC[C@]2(C(=O)N[C@@H](CCCCNC(=O)OC(C)(C)C)C(=O)O)CC[C@]3(C)[C@H](CC[C@@H]4[C@@]5(C)CC[C@H](OC(=O)CC(C)(C)C(=O)O)C(C)(C)[C@@H]5CC[C@]43C)[C@@H]12,Active,0.17,Active,Active,199.41,33.9,Active,,,
C=C(C)[C@@H]1CC[C@]2(C(=O)NCCN)CC[C@]3(C)[C@H](CC[C@@H]4[C@@]5(C)CC[C@H](OC(=O)CC(C)(C)C(=O)O)C(C)(C)[C@@H]5CC[C@]43C)[C@@H]12,Active,0.016,Active,Active,2118.75,33.9,Active,,2,Active
C=C(C)[C@@H]1CC[C@]2(C(=O)NCCC(=O)O)CC[C@]3(C)[C@H](CC[C@@H]4[C@@]5(C)CC[C@H](OC(=O)CC(C)(C)C(=O)O)C(C)(C)[C@@H]5CC[C@]43C)[C@@H]12,Active,0.118,Active,Active,411.01,48.5,Active,,,
C=C(C)[C@@H]1CC[C@]2(C(=O)N[C@@H](CCCCN)C(=O)O)CC[C@]3(C)[C@H](CC[C@@H]4[C@@]5(C)CC[C@H](OC(=O)CC(C)(C)C(=O)O)C(C)(C)[C@@H]5CC[C@]43C)[C@@H]12,inactive,4.33,inactive,inactive,11.24,48.7,inactive,,,
